The list is not random: actives were taken first. Their share in the collection is about 2.5%.
Glyco luc inh = N-linked glycosylation inhibition; D54 ERlucT glycosylation luciferase reporter, 24 h; percent of 100 nM tunicamycin response; 360,000 compounds, 0.23% hits; reporter increase, % at 12.5 µM;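 active = mean luciferase reporter signal, scaled so untreated is 0 and the glycosylation-blocking control 100, at or above a set limit in every replicate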;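 also: luciferase carries N-glycosylation sites so blocking glycosylation raises the light; 0% = median of neutral control wells and 100% = median of 100 nM tunicamycin wells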
PAX8 reporter = lowers PAX8-driven luciferase in RMG-I cells. 360,000 compounds, 1.2% hits. RMG-I TPO-luciferase reporter, SteadyGlo, 24 h. inhibition, % at 12.6 µM;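 active = mean replicate inhibition at least 60% with every replicate also reaching 60%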;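 also: luciferase light reporting Pax8 driven TPO promoter activity; plate controls were median of neutral control wells for no effect and mitoxantrone controls for full effect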
HIV Env fusion = inhibitors of HIV Env-mediated cell fusion. 360,000 compounds, 1.1% hits. HeLa-JRFL Env/CEM21 cell fusion, luciferase. inhibition, % at 12.3 µM;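 active = mean replicate inhibition score of at least 50 and every replicate individually at or above 50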;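 also: 0% = plate neutral controls and 100% = maraviroc near 300 nM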
FN deposition inh = fibronectin deposition inhibition; AH1F fibroblasts, Alexa488-fibronectin deposition fluorescence, overnight; inhibition, % at 12.6 µM; 350,000 compounds, 0.086% hits;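 active = mean inhibition across replicates of 30% or more, regardless of how many single replicates reach that level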;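 also: positive control wells lacked labelled fibronectin entirely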
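Material – AH1F fibroblast monolayer, labelled fibronectin deposition · Reagent – labelled fibronectin 24 nM · Timing – 1 h adhesion, overnight exposure · Measured by – fluorescence at 485 nm excitation, 525 nm emission · Read-out – inhibition of fibronectin deposition signal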
EWS-Fli block = blocks EWS/Fli oncoprotein-driven transcription; A673 NR0B1-luciferase reporter, viability-normalised; inhibition, % at 12.6 µM; 350,000 compounds, 0.67% hits;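 active = mean inhibition of at least 50% after viability correction, with every replicate also passing that limit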;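 also: firefly luciferase signal divided by Alamar Blue viability fluorescence both relative to DMSO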
AF4-AF9 inh = blocks AF4 peptide binding to human AF9. P42568. AlphaScreen, biotin-AF4 peptide binding to FLAG-AF9. inhibition, % at 10 µM. 350,000 compounds, 0.47% hits. AID 651704;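 active = every replicate reaching a set inhibition limit, whatever the replicate mean, cut at about 25% in these data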;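 also: 0% = plate neutral control median and 100% = total signal loss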
Target sequence (P42568 whole entry, looked up): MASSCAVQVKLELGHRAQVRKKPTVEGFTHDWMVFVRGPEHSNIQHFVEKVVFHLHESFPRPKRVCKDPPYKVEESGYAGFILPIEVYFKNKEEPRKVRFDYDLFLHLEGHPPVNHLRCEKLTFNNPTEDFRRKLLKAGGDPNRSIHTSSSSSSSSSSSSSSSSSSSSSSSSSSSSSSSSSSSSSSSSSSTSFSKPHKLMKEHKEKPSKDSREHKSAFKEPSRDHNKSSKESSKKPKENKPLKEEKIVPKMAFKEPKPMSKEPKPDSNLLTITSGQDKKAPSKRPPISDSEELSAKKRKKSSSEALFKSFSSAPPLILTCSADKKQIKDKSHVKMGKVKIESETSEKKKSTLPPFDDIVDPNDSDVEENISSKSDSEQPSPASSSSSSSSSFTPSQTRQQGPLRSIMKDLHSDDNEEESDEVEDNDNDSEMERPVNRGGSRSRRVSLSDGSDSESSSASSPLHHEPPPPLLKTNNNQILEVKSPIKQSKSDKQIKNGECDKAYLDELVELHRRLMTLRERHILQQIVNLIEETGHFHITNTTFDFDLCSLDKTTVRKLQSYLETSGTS
* marks the source's active call; other numbers are inactive results; ? = inconclusive; / = no result given; [ ] = remark or other dose.

SMILES	Glyco luc inh	PAX8 reporter	HIV Env fusion	FN deposition inh	EWS-Fli block	AF4-AF9 inh
CCC(=O)N1C[C@H](O)COC[C@@H]2O[C@H](CC(=O)NCC3CCCCC3)CC[C@H]21	/	-9	12[16.7 µM]	-11	-1	0
CCc1nc2ccc(C(=O)Nc3cc(-c4ccccc4)ccc3OC)cn2c1N(C)CCC(C)C	-6	17	27	/	22	1
O=C(Cc1ccc(N2CCNC2=O)cc1)N1CCCC(Nc2cccc(F)c2)C1 (stereo not given)	14	16	-260	3	55*	-2
C/C=C/c1ccc2c(c1)O[C@@H](CN(C)Cc1cncnc1)[C@H](C)CN([C@@H](C)CO)S2(=O)=O	/	/	20[16.7 µM]	-1	11	0
CN1CCN(/N=C/c2ccc(-c3ccc([N+](=O)[O-])cc3Cl)o2)CC1	-3	-6	-13	-17	-23	36*
O=C(C[C@H]1C=C[C@@H](NC(=O)C2CCOCC2)[C@@H](CO)O1)Nc1nccs1	/	/	/	/	-7	-5
N#CCCN(C(=O)CSc1nc2ccccc2c(=O)[nH]1)c1ccc(F)cc1	-2	12	81*	5	-4	-1
OCC1OC(n2cnc3c(NCCc4ccccc4)ncnc32)C(O)C1O (stereo not given)	4	-22	6	-4	-24	2
CN(C)c1ccc(/C=C/c2nc3ccccc3c(=O)[nH]2)cc1	-19	-50	17	-8	79*	2
COc1ccc(-c2noc(CCCC(=O)O)n2)cc1	1	/	84*	-7	/	/
O=c1cc(-c2ccccc2)oc2ccc(Br)cc12	-8	-194	-425	-3	-6	-2
CN1c2ccc(-c3cccc(F)c3)cc2[C@@H]2[C@@H](CCN2C(=O)Cc2ccccc2)[C@@H]1CO	/	75*	/	1	2	12
COc1ccc2c3c(n(C)c2c1)[C@H](CO)N(S(=O)(=O)c1ccc(C)cc1)CC31CN(S(=O)(=O)c2ccc(C)cc2)C1	/	/	/	/	11	-4
CCC(=O)N(C1=C(NC)C(=O)c2ccccc2C1=O)C(C)C	6	74*	6	0	-6	0
C[C@H]1CCCCO[C@@H](CN(C)S(=O)(=O)c2ccc(Cl)cc2)[C@@H](C)CN([C@@H](C)CO)C(=O)c2cc(NS(=O)(=O)c3ccccc3)ccc2O1	-3	?	-59	-9	8	-4
COc1cccc(C(=O)Nc2ccc3c(cc2=O)[C@@H](NC(C)=O)CCc2cc(OC)c(OC)c(OC)c2-3)c1	20	/	/	/	/	/
COc1ccc(C2=NOC(Cn3nc(C(=O)NCc4cccc(Br)c4)cc3-c3ccccc3)C2)cc1 (stereo not given)	-9	24	85*	2	17	-2
COc1ccc(CN(C)C[C@H]2OCCCC[C@@H](C)Oc3ccc(NC(=O)Nc4ccc(C(F)(F)F)cc4)cc3C(=O)N([C@@H](C)CO)C[C@H]2C)cc1	/	?	27[16.7 µM]	/	69*	8
C[C@@H]1CN([C@H](C)CO)C(=O)c2cc(NC(=O)Nc3ccc4c(c3)OCO4)ccc2O[C@@H](C)CCCCO[C@H]1CN(C)Cc1ccncc1	/	-18	-8[16.7 µM]	/	2	11
COc1ccc(S(=O)(=O)Nc2cccc3c2O[C@@H](CN(C)S(=O)(=O)c2ccc(C)cc2)[C@H](C)CN([C@@H](C)CO)C3=O)cc1	/	-14	-37[16.7 µM]	/	-4	/
COc1ccc2c3c(n(C)c2c1)[C@@H](CO)N(C(=O)Cc1ccccn1)CC31CN(CC2CCCC2)C1	/	-5	/	-1	-6	8
NC(=O)c1ccc2c(=O)n3c(-c4cc(Cl)c(N)c(Cl)c4)csc3nc2c1	29*	10	17	9	47	-5
O=C(NCCCn1ccnc1)C1CC(c2ccccc2Cl)=NO1 (stereo not given)	1	-3	-7	-5	8	28*
C[C@@H]1CN([C@H](C)CO)C(=O)Cc2cc(NS(=O)(=O)c3ccc(Cl)cc3)ccc2O[C@H]1CN(C)S(=O)(=O)c1ccccc1	/	6	-2[16.7 µM]	/	-11	-1
Cc1noc(C)c1S(=O)(=O)N(C)C[C@H]1OCCCC[C@H](C)Oc2ccc(NC(=O)Nc3ccc4c(c3)OCO4)cc2C(=O)N([C@@H](C)CO)C[C@@H]1C	/	-9	60*[16.7 µM]	/	-5	/
Cc1cc(NC(=O)CSc2ccc(-c3nc4cc(C)c(C)cc4[nH]3)cn2)no1	44*	/	/	/	/	/
Cc1cccc(C)c1Nc1nnc(SCC(=O)c2ccc(Br)s2)s1	-4	-13	-3	/	75*	3

Source: PubChem
